One data set concerns the target T1, caspase-1 (Homo sapiens, UniProt P29466).
T1 sequence (P29466 120-297 limits assumed): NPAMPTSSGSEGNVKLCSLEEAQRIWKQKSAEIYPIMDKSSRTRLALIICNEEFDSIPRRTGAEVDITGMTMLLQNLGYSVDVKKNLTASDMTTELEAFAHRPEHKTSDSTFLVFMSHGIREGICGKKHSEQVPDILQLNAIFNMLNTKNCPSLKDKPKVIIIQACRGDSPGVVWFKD
T1 sequence (P29466 317-404 limits assumed): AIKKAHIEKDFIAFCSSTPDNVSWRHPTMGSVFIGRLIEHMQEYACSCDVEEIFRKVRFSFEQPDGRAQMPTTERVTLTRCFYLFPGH
Briefly: Caspase-1 inhibition assay, cleavage of fluorogenic substrate YVAD-AFC. Format: biochemical. The conditions noted are these: for remaining activity at 100 µM: read-out: Enzyme activity (% at 100 μM). A digest of the protocol:
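Fluorogenic caspase-1 assay: cleavage of YVAD-AFC releases free AFC, followed as a time course of fluorescence increase (Ex/Em 400/505 nm) and compared with an untreated control. Test compounds were run as 10-dose, 3-fold serial dilutions starting at 100 μM or 10 μM to give IC50. Residual activity at 100 μM is reported as % enzyme activity.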

The next data set has as its system U937 cells. Briefly: U937 cell growth inhibition / cell viability by MTT assay. The data set is classed as cell-based, human. To be noted: lowest concentrations (range 1 nM to 100 μM), 48 h. In a few lines: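 Human U937 cells were grown in RPMI 1640 with 10% FBS, penicillin and streptomycin at 37 °C in 5% CO2. They were seeded at 10000 cells/well and exposed to test compound at 1 nM–100 μM for 48 h, with matched DMSO-only controls. MTT (0.1 mg/well) was added for 4 h at 37 °C, then cells were lysed and A595 read. Viability is % of control (100%), mean of three independent experiments.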
In general terms: Tetrazolium assays rely on reduction of a dye to a coloured formazan, in cell work by metabolically active cells.

In the case of `O=C(O)C[C@@H](O)CNC(c1ccccc1)c1nnnn1CCCC(=O)N1CCc2ccccc2C1` (mixture of isomers) [(3R)5 ag, Sodium (3R)-4-(((1-(4-(3,4-dihydroisoquinolin-2(1H)-yl)-4-oxobutyl)-1H-tetrazol-5-yl)(phenyl)methyl)amino)-3-hydroxybutanoate], at caspase-1, the midpoint of inhibition, the IC50, lay at 53.5 µM and the remaining activity at 100 µM was 40.5%.
Taken in the same sequence, the figures for `CC(C)(C)CC(NC[C@H](O)CC(=O)O)c1nnnn1CCCC(=O)N1CCc2ccccc2C1` (mixture of isomers) [(3R)5ae, Sodium (3R)-4-((1-(1-(4-(3,4-dihydroisoquinolin-2(1H)-yl)-4-oxobutyl)-1H-tetrazol-5-yl)-3,3-dimethylbutyl)amino)-3-hydroxybutanoate] were 12.2 µM and 9.71%.
`O=C(O)C[C@@H](O)CNC(c1cccs1)c1nnnn1CCCC(=O)N1CCc2ccccc2C1` (mixture of isomers) [(3R)5ah, Sodium (3R)-4-(((1-(4-(3,4-dihydroisoquinolin-2(1H)-yl)-4-oxobutyl)-1H-tetrazol-5-yl)(thiophen-2-yl)methyl)amino)-3-hydroxybutanoate]: at caspase-1, the 50% inhibitory concentration (IC50) came to 32.6 µM and the remaining activity at 100 µM was 29%.
As to `O=C(O)C[C@@H](O)CNC(c1cccs1)c1nnnn1CCCC(=O)NCc1ccccc1` (mixture of isomers) [(3R)5bf, Sodium (3R)-4-(((1-(4-(benzylamino)-4-oxobutyl)-1H-tetrazol-5-yl)(thiophen-2-yl)methyl)amino)-3-hydroxybutanoate], at caspase-1, inhibition was half-maximal at 77.8 µM (IC50) and the remaining activity at 100 µM turned out to be 49.6%.
Taken in the same sequence, the figures for `CC(C)(C)CC(c1nnnn1CCCC(=O)N1CCc2ccccc2C1)N(Cc1ccccc1)C[C@H](O)CC(=O)O` (mixture of isomers) [(3R)16ac, Sodium (3R)-4-((1-(1-(4-(3,4-dihydroisoquinolin-2(1H)-yl)-4-oxobutyl)-1H-tetrazol-5-yl)-3,3-dimethylbutyl)(benzyl)amino)-3-hydroxybutanoate] were 15 µM and 4.45%.
With `O=C(O)C[C@H](O)CNC(c1ccccc1)c1nnnn1CCCC(=O)N1CCc2ccccc2C1` (mixture of isomers) [(3S)5 ag, Sodium (3S)-4-(((1-(4-(3,4-dihydroisoquinolin-2(1H)-yl)-4-oxobutyl)-1H-tetrazol-5-yl)(phenyl)methyl)amino)-3-hydroxybutanoate], on caspase-1, the midpoint of inhibition, the IC50, lay at 68 µM and the remaining activity at 100 µM worked out at 48.6%.
Taken in the same sequence, the figures for `O=C(O)C[C@H](O)CNC(c1cccs1)c1nnnn1CCCC(=O)N1CCc2ccccc2C1` (mixture of isomers) [(3S)5ah, Sodium (3S)-4-(((1-(4-(3,4-dihydroisoquinolin-2(1H)-yl)-4-oxobutyl)-1H-tetrazol-5-yl)(thiophen-2-yl)methyl)amino)-3-hydroxybutanoate] were 51.4 µM and 37.2%.
Regarding `CC(NCC(O)CC(=O)O)c1nnnn1CCCC(=O)N1CCc2ccccc2C1` (centres unmarked) [5aa, Sodium 4-((1-(1-(4-(3,4-dihydroisoquinolin-2(1H)-yl)-4-oxobutyl)-1H-tetrazol-5-yl)ethyl)amino)-3-hydrxybutanoate], at caspase-1, the remaining activity at 100 µM was greater than 96.7%.
For the compound `CC(C)(C)CC(NCC(O)CC(=O)[O-])c1nnnn1CCCC(=O)N1CCc2ccccc2C1.[Na+]` (centres unmarked) [5ae, Sodium-4-((1-(1-(4-(3,4-dihydroisoquinolin-2(1H)-yl)-4-oxobutyl)-1H-tetrazol-5-yl)-3,3-dimethylbutyl)amino)-3-hydroxybutanoate], the cytotoxic effect entry in the data set with U937 cells was “low or is not significant”.
With `CC(NCC(O)CC(=O)O)c1nnnn1CCCC(=O)NCc1ccccc1` (centres unmarked) [5ba, Sodium 4-((1-(1-(4-(benzylamino)-4-oxobutyl)-1H-tetrazol-5-yl)ethyl)amino)-3-hydroxybutanoate], the remaining activity at 100 µM on caspase-1 is greater than 96.7%.
For `CC(C)C(NCC(O)CC(=O)O)c1nnnn1CCCC(=O)NCc1ccccc1` (centres unmarked) [5bb, Sodium 4-((1-(1-(4-(benzylamino)-4-oxobutyl)-1H-tetrazol-5-yl)-2-methylpropyl)amino)-3-hydroxybutanoate], the remaining activity at 100 µM on caspase-1 was greater than 96.7%.
For `O=C(O)CC(O)CNC(c1ccccc1)c1nnnn1CCCC(=O)NCc1ccccc1` (centres unmarked) [5be, Sodium 4-(((1-(4-(benzylamino)-4-oxobutyl)-1H-tetrazol-5-yl)(phenyl)methyl)amino)-3-hydroxybutanoate], the remaining activity at 100 µM on caspase-1 was greater than 96.7%.
Turning to `O=C(O)CC(O)CNC(c1cccs1)c1nnnn1CCCC(=O)NCc1ccccc1` (centres unmarked) [5bf, Sodium 4-(((1-(4-(benzylamino)-4-oxobutyl)-1H-tetrazol-5-yl)(thiophen-2-yl)methyl)amino)-3-hydroxybutanoate], on caspase-1, the remaining activity at 100 µM is greater than 96.7%.
Regarding `COc1cc2c(cc1OC)CN(C(=O)CCCn1nnnc1C(NCC(O)CC(=O)O)C(C)C)CC2` (centres unmarked) [5ca, Sodium 4-((1-(1-(4-(6,7-dimethoxy-3,4-dihydroisoquinolin-2(1H)-yl)-4-oxobutyl)-1H-tetrazol-5-yl)-2-methylpropyl)amino)-3-hydroxybutanoate], the remaining activity at 100 µM on caspase-1 is greater than 96.7%.
Regarding `COc1cc2c(cc1OC)CN(C(=O)CCCn1nnnc1C(NCC(O)CC(=O)O)c1cccs1)CC2` (centres unmarked) [5ce, Sodium 4-(((1-(4-(6,7-dimethoxy-3,4-dihydroisoquinolin-2(1H)-yl)-4-oxobutyl)-1H-tetrazol-5-yl)(thiophen-2-yl)methyl)amino)-3-hydroxybutanoate], the remaining activity at 100 µM at caspase-1 is greater than 96.7%.
As to `CC(C)CC(c1nnnn1CCCC(=O)N1CCc2ccccc2C1)N(Cc1ccccc1)CC(O)CC(=O)[O-].[Na+]` (centres unmarked) [16aa, Sodium 4-(benzyl(1-(1-(4-(3,4-dihydroisoquinolin-2(1H)-yl)-4-oxobutyl)-1H-tetrazol-5-yl)-3-methylbutyl)amino)-3-hydroxybutanoate], the cytotoxic effect result with U937 cells is on record as “low or is not significant”.

The term IC50 denotes the concentration that gives 50% inhibition. A higher IC50 goes with weaker potency in that assay.

These data come from article PMC8598261 (European Journal of Medicinal Chemistry, 2021).
